Source: ChEMBL document CHEMBL4715736, “Identification of anticancer agents based on the thieno[2,3-b]pyridine and 1H-pyrazole molecular scaffolds” (2016)

What was measured:
Assay type in all cases: functional
Details in all cases: read-out: Activity
HL-60(TB) = experiment: Growth inhibition of human HL-60(TB) cells assessed as cell growth at 10 uM incubated for 48 hrs by sulforhodamine B assay relative to control
Procedure, shortened: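 Screened by the NCI Developmental Therapeutics Program on its panel of 60 human tumour cell lines. Compounds were first tested at a single 10 µM dose, and compounds active there went to dose-response curves. Growth is expressed relative to untreated control (100%). GI50 (50% of maximal proliferation inhibition) and TGI (total growth inhibition) were derived from the dose-response data.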

MOLT-4 = experiment: Growth inhibition of human MOLT-4 cells assessed as cell growth at 10 uM incubated for 48 hrs by sulforhodamine B assay relative to control
Procedure, shortened: (§1)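 Submitted to the NCI Developmental Therapeutics Program for the NCI60 human tumour cell line panel. First screen at a single 10 µM concentration. Read-out is growth relative to untreated control cells set at 100%.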

A549 = experiment: Growth inhibition of human A549/ATCC cells assessed as cell growth at 10 uM incubated for 48 hrs by sulforhodamine B assay relative to control
Procedure, shortened: (§2)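 NCI Developmental Therapeutics Program NCI60 panel. Compounds that were active in the 10 µM one-dose screen went on to dose–response testing. Growth at each concentration is expressed relative to untreated control (100%). GI50 (concentration giving 50% of maximal inhibition of proliferation) and TGI (concentration giving total growth inhibition) were derived from the curves.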

HOP-92 = experiment: Growth inhibition of human HOP-92 cells assessed as cell growth at 10 uM incubated for 48 hrs by sulforhodamine B assay relative to control; procedure, shortened: as §1
NCI-H460 = experiment: Growth inhibition of human NCI-H460 cells assessed as cell growth at 10 uM incubated for 48 hrs by sulforhodamine B assay relative to control; procedure, shortened: as §1
COLO 205 = experiment: Growth inhibition of human COLO 205 cells assessed as cell growth at 10 uM incubated for 48 hrs by sulforhodamine B assay relative to control; procedure, shortened: as §2
HCC 2998 = experiment: Growth inhibition of human HCC 2998 cells assessed as cell growth at 10 uM incubated for 48 hrs by sulforhodamine B assay relative to control; procedure, shortened: as §2
HCT-116 = experiment: Growth inhibition of human HCT-116 cells assessed as cell growth at 10 uM incubated for 48 hrs by sulforhodamine B assay relative to control; procedure, shortened: as §1
HCT-15 = experiment: Growth inhibition of human HCT-15 cells assessed as cell growth at 10 uM incubated for 48 hrs by sulforhodamine B assay relative to control; procedure, shortened: as §1
KM12 = experiment: Growth inhibition of human KM12 cells assessed as cell growth at 10 uM incubated for 48 hrs by sulforhodamine B assay relative to control; procedure, shortened: as §1
SF-295 = experiment: Growth inhibition of human SF-295 cells assessed as cell growth at 10 uM incubated for 48 hrs by sulforhodamine B assay relative to control
Procedure, shortened: (§3)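 Run by the NCI Developmental Therapeutics Program as part of its 60-line human tumour panel. Each compound tested at a single 10 µM dose. Growth expressed as % relative to untreated control cells (100%).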

SF-539 = experiment: Growth inhibition of human SF-539 cells assessed as cell growth at 10 uM incubated for 48 hrs by sulforhodamine B assay relative to control; procedure, shortened: as §3
SNB-19 = experiment: Growth inhibition of human SNB-19 cells assessed as cell growth at 10 uM incubated for 48 hrs by sulforhodamine B assay relative to control; procedure, shortened: as §3
U-251 = experiment: Growth inhibition of human U-251 cells assessed as cell growth at 10 uM incubated for 48 hrs by sulforhodamine B assay relative to control; procedure, shortened: as §3
Malme-3M = experiment: Growth inhibition of human Malme-3M cells assessed as cell growth at 10 uM incubated for 48 hrs by sulforhodamine B assay relative to control; procedure, shortened: as §1
M14 = experiment: Growth inhibition of human M14 cells assessed as cell growth at 10 uM incubated for 48 hrs by sulforhodamine B assay relative to control; procedure, shortened: as §1
MDA-MB-435 = experiment: Growth inhibition of human MDA-MB-435 cells assessed as cell growth at 10 uM incubated for 48 hrs by sulforhodamine B assay relative to control; procedure, shortened: as §1
SK-MEL-5 = experiment: Growth inhibition of human SK-MEL-5 cells assessed as cell growth at 10 uM incubated for 48 hrs by sulforhodamine B assay relative to control; procedure, shortened: as §3
OVCAR-4 = experiment: Growth inhibition of human OVCAR-4 cells assessed as cell growth at 10 uM incubated for 48 hrs by sulforhodamine B assay relative to control; procedure, shortened: as §3
OVCAR-8 = experiment: Growth inhibition of human OVCAR-8 cells assessed as cell growth at 10 uM incubated for 48 hrs by sulforhodamine B assay relative to control; procedure, shortened: as §3
NCI/ADR-RES = experiment: Growth inhibition of human NCI/ADR-RES cells assessed as cell growth at 10 uM incubated for 48 hrs by sulforhodamine B assay relative to control; procedure, shortened: as §1
786-0 = experiment: Growth inhibition of human 786-0 cells assessed as cell growth at 10 uM incubated for 48 hrs by sulforhodamine B assay relative to control; procedure, shortened: as §2
A498 = experiment: Growth inhibition of human A498 cells assessed as cell growth at 10 uM incubated for 48 hrs by sulforhodamine B assay relative to control; procedure, shortened: as §2
ACHN = experiment: Growth inhibition of human ACHN cells assessed as cell growth at 10 uM incubated for 48 hrs by sulforhodamine B assay relative to control
Procedure, shortened: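 NCI Developmental Therapeutics Program NCI60 human tumour cell line panel, one-dose primary screen with every compound at 10 µM. Growth is expressed as % of untreated control cells (100%).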

RXF 393 = experiment: Growth inhibition of human RXF 393 cells assessed as cell growth at 10 uM incubated for 48 hrs by sulforhodamine B assay relative to control; procedure, shortened: as §3
SN12C = experiment: Growth inhibition of human SN12C cells assessed as cell growth at 10 uM incubated for 48 hrs by sulforhodamine B assay relative to control; procedure, shortened: as §3
UO-31 = experiment: Growth inhibition of human UO-31 cells assessed as cell growth at 10 uM incubated for 48 hrs by sulforhodamine B assay relative to control; procedure, shortened: as §3
PC-3 = experiment: Growth inhibition of human PC-3 cells assessed as cell growth at 10 uM incubated for 48 hrs by sulforhodamine B assay relative to control; procedure, shortened: as §3
DU-145 = experiment: Growth inhibition of human DU-145 cells assessed as cell growth at 10 uM incubated for 48 hrs by sulforhodamine B assay relative to control; procedure, shortened: as §2
MCF7 = experiment: Growth inhibition of human MCF7 cells assessed as cell growth at 10 uM incubated for 48 hrs by sulforhodamine B assay relative to control; procedure, shortened: as §1
T47D = experiment: Growth inhibition of human T47D cells assessed as cell growth at 10 uM incubated for 48 hrs by sulforhodamine B assay relative to control; procedure, shortened: as §3
MDA-MB-468 = experiment: Growth inhibition of human MDA-MB-468 cells assessed as cell growth at 10 uM incubated for 48 hrs by sulforhodamine B assay relative to control; procedure, shortened: as §1
OVCAR-3 = experiment: Growth inhibition of human OVCAR-3 cells assessed as cell growth at 10 uM incubated for 48 hrs by sulforhodamine B assay relative to control; procedure, shortened: as §3

SMILES | growth at 10 µM (MOLT-4) [%] | growth at 10 µM (A549) [%] | growth at 10 µM (HOP-92) [%] | growth at 10 µM (NCI-H460) [%] | growth at 10 µM (HCC 2998) [%] | growth at 10 µM (HCT-116) [%] | growth at 10 µM (HCT-15) [%] | growth at 10 µM (KM12) [%] | growth at 10 µM (SF-295) [%] | growth at 10 µM (SF-539) [%] | growth at 10 µM (SNB-19) [%] | growth at 10 µM (U-251) [%] | growth at 10 µM (Malme-3M) [%] | growth at 10 µM (M14) [%] | growth at 10 µM (MDA-MB-435) [%] | growth at 10 µM (SK-MEL-5) [%] | growth at 10 µM (OVCAR-4) [%] | growth at 10 µM (OVCAR-8) [%] | growth at 10 µM (NCI/ADR-RES) [%] | growth at 10 µM (786-0) [%] | further results
CCOc1ccc(-c2cc(N)n(S(=O)(=O)c3ccc(OC)cc3)n2)cc1 | 85.2 | 92.5 | 82.2 | 98.8 | 112 | 96 | 98.7 | 123 | 115 | 98.4 | 96.3 | 101 | 114 | 120 | 101 | 97.5 | 103 | 96.6 | 103 | 108 | growth at 10 µM (HL-60(TB)): 126%; growth at 10 µM (COLO 205): 116%; growth at 10 µM (A498): 92.5%; growth at 10 µM (ACHN): 102%; growth at 10 µM (RXF 393): 95.9%; growth at 10 µM (SN12C): 85.5%; growth at 10 µM (UO-31): 91.2%; growth at 10 µM (PC-3): 88.6%; growth at 10 µM (DU-145): 110%; growth at 10 µM (MCF7): 88.2%; growth at 10 µM (T47D): 96.4%; growth at 10 µM (MDA-MB-468): 87.4%
Nc1c(C(=O)Nc2ccccc2)sc2nc3c(cc12)CN(Cc1ccccc1)CC3 | 81 | 55 | 13 | 44 | 76 | 51 | 66 | 60 | 36 | 9 | 59 | 56 | 23 | 64 | 34 | 49 | 11 | 59 | 56 | 54 | growth at 10 µM (COLO 205): 66%; growth at 10 µM (OVCAR-3): 52%; growth at 10 µM (A498): -17%; growth at 10 µM (ACHN): 37%; growth at 10 µM (RXF 393): 12%; growth at 10 µM (SN12C): 66%; growth at 10 µM (UO-31): 41%; growth at 10 µM (PC-3): 70%; growth at 10 µM (DU-145): 57%; growth at 10 µM (MCF7): 53%; growth at 10 µM (T47D): 58%; growth at 10 µM (MDA-MB-468): 58%
Cc1cc(C)c(NC(=O)c2sc3nc4c(cc3c2N)CN(Cc2ccccc2)CC4)c(C)c1 | 21 | 25 | 12 | 7 | 30 | 16 | 12 | 15 | 8 | -11 | 44 | 26 | 28 | 17 | -11 | 3 | 44 | 30 | -18 | 23 | growth at 10 µM (OVCAR-3): 5%; growth at 10 µM (A498): -7%; growth at 10 µM (ACHN): 40%; growth at 10 µM (RXF 393): 5%; growth at 10 µM (SN12C): 36%; growth at 10 µM (UO-31): 37%; growth at 10 µM (PC-3): 25%; growth at 10 µM (DU-145): -12%; growth at 10 µM (MCF7): 8%; growth at 10 µM (T47D): 12%; growth at 10 µM (MDA-MB-468): 10%
Cc1ccc(S(=O)(=O)n2ccc(-c3ccc(OCCCF)cc3)n2)cc1 | 73.2 | 78.8 | 71.8 | 89.6 | 93.9 | 86.1 | 93.5 | 95 | 83.7 | 95.2 | 91.7 | 85 | 101 | 94.7 | 91.3 | 73.5 | 73.2 | 87.7 | 77.1 | 89.6 | growth at 10 µM (HL-60(TB)): 107%; growth at 10 µM (COLO 205): 101%; growth at 10 µM (A498): 77%; growth at 10 µM (ACHN): 97.4%; growth at 10 µM (RXF 393): 91.8%; growth at 10 µM (SN12C): 80.2%; growth at 10 µM (UO-31): 66.4%; growth at 10 µM (PC-3): 73.5%; growth at 10 µM (DU-145): 99.3%; growth at 10 µM (MCF7): 78.3%; growth at 10 µM (T47D): 72.9%; growth at 10 µM (MDA-MB-468): 44.4%
Cc1cccc(NC(=O)c2sc3nc4c(cc3c2N)C(=O)CCC4)c1 | 42 | 23 | 35 | 5 | 25 | 20 | 18 | 13 | 7 | -61 | 29 | 6 | 14 | 4 | -65 | 6 | 21 | 37 | 5 | 15 | growth at 10 µM (COLO 205): -21%; growth at 10 µM (OVCAR-3): -22%; growth at 10 µM (A498): -12.2%; growth at 10 µM (ACHN): 25%; growth at 10 µM (RXF 393): -10%; growth at 10 µM (SN12C): 35%; growth at 10 µM (UO-31): 41.2%; growth at 10 µM (PC-3): 20%; growth at 10 µM (DU-145): 6%; growth at 10 µM (MCF7): 16%; growth at 10 µM (T47D): 29%
O=S(=O)(c1ccccc1)n1ccc(-c2ccc3c(c2)CCO3)n1 | 85.6 | 78.8 | 41.8 | 87.3 | 90.8 | 89.1 | 92.8 | 91.9 | 83.3 | 86.7 | 83.4 | 73.6 | 94 | 101 | 104 | 70.2 | 70.1 | 84 | 76 | 90.3 | growth at 10 µM (HL-60(TB)): 109%; growth at 10 µM (COLO 205): 96.9%; growth at 10 µM (A498): 71.2%; growth at 10 µM (ACHN): 78.4%; growth at 10 µM (RXF 393): 82.9%; growth at 10 µM (SN12C): 67.9%; growth at 10 µM (UO-31): 51%; growth at 10 µM (PC-3): 84.2%; growth at 10 µM (DU-145): 95%; growth at 10 µM (MCF7): 83.2%; growth at 10 µM (T47D): 68.8%; growth at 10 µM (MDA-MB-468): 42.4%
